We go through 3 compounds from ChEMBL document CHEMBL1122058, “Agents for the treatment of brain injury. 1. (Aryloxy)alkanoic acids” (J Med Chem, 1982).

Data set [1] in a line: Distribution coefficient (D %) between octanol and buffer of pH 7.4. Type of data set: physicochemical. To be noted: octanol/water.
Data set [2] is described as follows: Dissociation constant (pKa) (determined in 30% EtOH). Type of data set: physicochemical.
In data set [3] the test system is Felis catus. As to the kind of experiment: Mortality of animals recorded as the number of animals dead out of the total animals (16) taken for the study at dose 5 mg/kg. Type of data set: functional. The procedure, abridged: (§1)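 Adult conditioned cats (2.5–4 kg) under iv methohexital (13.25 mg/kg, plus 2.75 mg/kg if needed) received machine-induced acceleration/deceleration head injury. Forty min later they were paralysed with gallamine and ventilated with 6% O2/94% N2 for 60 min (arterial pO2 23 ± 1 torr). Drug was given iv 20 min post-injury, before hypoxemia. Mortality was scored as dead/total, chi-square tested.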

For data set [4], the species on record is Felis catus. As to the kind of experiment: In vitro inhibition of HCO3- stimulated swelling in cat cerebrocortical tissue slice. Type of data set: functional. The following applies: read-out: I 50. In a few lines:
(§2)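 Cat cerebral cortex slices (~150 mg, 0.5 mm) incubated aerobically 60 min at 37 °C in K+-rich (27 mM) Hepes-buffered saline-glucose with test compound as Na salt. HCO3- (NaHCO3 or TEAB) added from sidearm at 20 min to 10 mM final; HCO3- flasks gassed with 2.5% CO2/97.5% O2. Swelling by reweighing; Na+/K+ by flame photometry, Cl- by amperometric titration. Units: per g initial fresh weight; means ± SE, Student's t test.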

For data set [5], the species on record is Pan troglodytes. Kind of data set: Relative salidiuretic efficacy was scored in chimpanzee; Marginal. It counts as functional, organism-based. To be noted: Urine.
The species named for data set [6] is Canis familiaris. As to the kind of experiment: Relative salidiuretic efficacy was scored in dog; Marginal. Type of data set: functional, organism-based. The following applies: Canis lupus familiaris; Urine.
The species named for data set [7] is Rattus norvegicus. Kind of data set: Relative salidiuretic efficacy was scored in Rat; Marginal. It counts as functional, organism-based. The following applies: Urine.
The species named for data set [8] is Felis catus. As to the kind of experiment: In vitro inhibition of HCO3- stimulated swelling in cat cerebrocortical tissue slice; No inhibition occurred. It counts as functional. To be noted: read-out: I 50. In a few lines:
as §2

Data set [9] is filed under the species Felis catus. Kind of data set: Evaluated for chloride ion content of Cerebrocortical slices in cat with addition of Sodium Bicarbonate (NaHCO3) and at a compound concentration of 1 X 10E-5 M. It counts as functional. The procedure, abridged:
as §2

Data set [10] is filed under the species Felis catus. Kind of data set: In vitro inhibition of tissue swelling of Cerebrocortical slices from cat with addition of Triethylammonium Bicarbonate (TEAB) and at a compound concentration of 1 X 10E-5 M. It counts as functional. In a few lines:
as §2

For data set [11], the species on record is Felis catus. Kind of data set: In vitro inhibition of tissue swelling of Cerebrocortical slices from cat with addition of Sodium Bicarbonate (NaHCO3) and at a compound concentration of 1 X 10E-5 M. It counts as functional. The procedure, abridged: as §2
Data set [12] is filed under the species Pan troglodytes. As to the kind of experiment: Relative salidiuretic efficacy was scored in chimpanzee; moderate. It counts as functional, organism-based. To be noted: Urine.
For data set [13], the species on record is Canis familiaris. Kind of data set: Relative salidiuretic efficacy was scored in dog; weak. Type of data set: functional, organism-based. The following applies: Canis lupus familiaris; Urine.
For data set [14], the species on record is Rattus norvegicus. As to the kind of experiment: Relative salidiuretic efficacy was scored in Rat; moderate. Type of data set: functional, organism-based. The following applies: Urine.
A short description of data set [15]: Compound at a concentration of 1 X 10E-5 M along with addition of Sodium Bicarbonate (NaHCO3) was tested for percent bicarbonate stimulated swelling of Cerebrocortical slices in cat (in vitro). Type of data set: functional, Felis catus. The procedure, abridged:
as §2

A short description of data set [16]: Evaluated for Potassium ion content of Cerebrocortical slices in cat with addition of Sodium Bicarbonate (NaHCO3) and at a compound concentration of 1 X 10E-5 M. Type of data set: functional, Felis catus. In a few lines: as §2
Data set [17] in a line: Evaluated for Potassium ion content of Cerebrocortical slices in cat with addition of Triethylammonium Bicarbonate (TEAB) and at a compound concentration of 1 X 10E-5 M. Type of data set: functional, Felis catus. The procedure, abridged: as §2
Data set [18] deals with Felis catus. As to the kind of experiment: Mortality of animals recorded as the number of animals dead out of the total animals (16) taken for the study at dose 1 mg/kg. It counts as functional. The procedure, abridged:
as §1

Data set [19] relates to Felis catus. As to the kind of experiment: Relative salidiuretic efficacy was scored in cat upon intravenous administration of 20 mg/kg of Na salt; inactive. Also on record: dose 20 mg/kg. It counts as functional, organism-based. To be noted: Urine.
For data set [20], the species on record is Rattus norvegicus. As to the kind of experiment: Relative salidiuretic efficacy was scored in Rat; inactive. Type of data set: functional, organism-based. To be noted: Urine.

Calls of active or inactive are those of the source. The rule behind the calls is not given here.

By pKa is commonly meant the pH at which an ionisable group is half protonated. As for `CC1(C2CCCC2)Cc2cc(OCCCC(=O)O)c(Cl)c(Cl)c2C1=O` (racemic), the Distribution in [1] came out at 99%. The same compound yielded a pKa in data set [2] of 5.7. Besides, the Mortality in the data set with Felis catus [3] is recorded as 4. For the same compound, in the data set listed under Felis catus [4], the IC50 was 20 nM. For the same compound, the Relative salidiuretic activity result in the data set listed under Pan troglodytes [5], in the data set filed under Canis familiaris [6] and in the data set listed under Rattus norvegicus [7] was “inactive” in each case.

`C[C@@]1(C2CCCC2)Cc2cc(OCC(=O)O)c(Cl)c(Cl)c2C1=O` came in with a Distribution in [1] of 90%. This compound displayed a pKa in [2] of 3.9. In addition, the IC50 in the data set filed under Felis catus [8] is above 10 µM. Further, the Activity in the data set listed under Felis catus [9] came out at 104.6 µM/g; in the data set filed under Felis catus [10], 279 µM/g; in data set [15], 100; in [16], 96.4 µM/g; in data set [17], 93.6 µM/g. Further, in the data set listed under Felis catus [11], the Tissue swelling came out at 266 µL/g. Moreover, the Relative salidiuretic activity entry in the data set listed under Pan troglodytes [12], in the data set filed under Canis familiaris [13] and in the data set filed under Rattus norvegicus [14] was “marked” throughout.

Consider `C[C@]1(C2CCCC2)Cc2cc(OCCCC(=O)O)c(Cl)c(Cl)c2C1=O`, for which the Distribution in data set [1] came out at 99%. Further, the pKa in data set [2] turned out to be 5.7. The compound also came in with a Mortality in the data set on Felis catus [18] of 5. In the data set listed under Felis catus [4], the IC50 stood at 10 nM. The Relative salidiuretic activity entry with Felis catus [19] and in the data set listed under Rattus norvegicus [20] was “inactive” each time.
